The values that follow come from ChEMBL document CHEMBL1127040, “Orally active beta-lactam inhibitors of human leukocyte elastase. 2. Effect of C-4 substitution” (1993).

Assay [1] deals with T1, Neutrophil elastase (Homo sapiens) (UniProt P08246).
T1 sequence (whole entry): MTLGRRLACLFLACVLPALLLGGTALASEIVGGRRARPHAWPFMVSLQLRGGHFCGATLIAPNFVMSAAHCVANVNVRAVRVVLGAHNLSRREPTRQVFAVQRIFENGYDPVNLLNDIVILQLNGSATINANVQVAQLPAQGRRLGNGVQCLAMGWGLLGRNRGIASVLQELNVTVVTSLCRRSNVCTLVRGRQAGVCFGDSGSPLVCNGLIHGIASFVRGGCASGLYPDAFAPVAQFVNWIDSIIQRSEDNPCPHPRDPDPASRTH
Put plainly: Inhibition of Human Leukocyte Elastase, activity is expressed as biomolecular rate constant. An outline of the steps:
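Spectrophotometric assay at 25 °C with continuous monitoring of p-nitroaniline release at 410 nm from succinyl-Ala-Ala-Pro-Ala-p-nitroanilide. Activity given as the bimolecular rate constant kobs/[I] in M-1 s-1 (±SE).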

For assay [2], the target named is T1, Neutrophil elastase (Homo sapiens). Put plainly: Inhibition of Human Leukocyte Elastase induced lung hemorrhage in hamsters expressed as % inhibition (mean of 4 animals). In kind it is functional. On the set-up: concentration or dose not given beside the values. The settings on record: concentration not given here. An outline of the steps: (§1)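 Hamster lung hemorrhage model: inhibitor given orally at 30 mg/kg (some at 50 mg/kg) 30 min before instillation of HLE into the lung. Hemorrhage measured 3 h after instillation as hemoglobin content of lung lavage fluid, read spectrophotometrically. Reported as % inhibition, mean of four animals (±SD).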

A further assay relates to Cricetinae gen. sp. In words: Inhibition of Human Leukocyte Elastase induced Lung Hemorrhage in Hamsters expressed as % inhibition (mean of 4 animals). It is filed as functional, Cricetulus griseus. An outline of the steps: as §1

Structures are written as SMILES.

As usually defined, the inhibition is the change of the read-out against control, counted positive when it falls. For `CCC1(CC)C(=O)N(C(=O)NCc2ccccc2)C1n1ccnc1` (centres undefined), the k obs / 1 in assay [1] is 200 M⁻¹ s⁻¹. In addition, the inhibition in assay [2] amounted to 55%.
On the same counts, the results for `CCC1(CC)C(=O)N(C(=O)NCc2ccccc2)C1Oc1cccc(CC(=O)O)c1` (centres undefined) are 1200 M⁻¹ s⁻¹ and 67%.
The compound `CCC1(CC)C(=O)N(C(=O)NCc2ccccc2)C1Oc1cccc(NC(C)=O)c1` (centres undefined) returned a k obs / 1 in assay [1] of 1700 M⁻¹ s⁻¹.
In the case of `CCC1(CC)C(=O)N(C(=O)NCc2ccccc2)C1Oc1ccc(NC(=O)CCC(=O)O)cc1` (centres undefined), the k obs / 1 in assay [1] is 2330 M⁻¹ s⁻¹. For the same compound, in assay [2], the inhibition is -3%.
The compound `CCC1(CC)C(=O)N(C(=O)NCc2ccccc2)C1N1N=CC=CN1Cc1ccccc1` (centres undefined) returned a k obs / 1 in assay [1] of 650 M⁻¹ s⁻¹.
As to `CCC1(CC)C(=O)N(C(=O)NCc2ccccc2)C1Oc1ccc(C(=O)O)cc1` (centres undefined), the inhibition in assay [2] came to 68%.
Take `CCC1(CC)C(=O)N(C(=O)NCc2ccccc2)C1C(=O)c1ccccc1` (centres undefined): the k obs / 1 in assay [1] stood at 22 M⁻¹ s⁻¹.
Same read-out and setting: the same measure for `CCC1(CC)C(=O)N(C(=O)NCc2ccccc2)C1Oc1ccc(CC(N)C(=O)O)cc1` (centres undefined): 2540 M⁻¹ s⁻¹.
`CCC1(CC)C(=O)N(C(=O)NCc2ccccc2)C1Oc1ccccc1CC(=O)O` (centres undefined) came in with a k obs / 1 in assay [1] of 44 M⁻¹ s⁻¹. In addition, the inhibition in assay [2] came to 45%.
In turn, `CCC1(CC)C(=O)N(C(=O)NCc2ccccc2)C1Oc1ccc(C(=O)N2CCC[C@@H]2C(=O)O)cc1` (some centres undefined) had a k obs / 1 in assay [1] of 2900 M⁻¹ s⁻¹.
Take `CCC1(CC)C(=O)N(C(=O)NCc2ccccc2)C1Oc1cccnc1` (centres undefined): the k obs / 1 in assay [1] is 1620 M⁻¹ s⁻¹. Further, the inhibition in assay [2] worked out at 46%.
On the same counts, the results for `CCC1(CC)C(=O)N(C(=O)NCc2ccccc2)C1N1C=NC=CN1` (centres undefined) are 246 M⁻¹ s⁻¹ and 72%.
As for `CCC1(CC)C(=O)N(C(=O)NCc2ccccc2)C1Oc1ccc2cc(C(=O)O)ccc2c1` (centres undefined), the k obs / 1 in assay [1] is 5600 M⁻¹ s⁻¹. The inhibition in assay [2] came out at 28%.
On the same counts, the results for `CCC1(CC)C(=O)N(C(=O)NCc2ccccc2)C1Oc1ccc(S(C)(=O)=O)cc1` (centres undefined) are 4500 M⁻¹ s⁻¹ and 16%.
`CCC1(CC)C(=O)N(C(=O)NCc2ccccc2)C1Oc1ccc(CC(NC(=O)c2ccccc2)C(=O)O)cc1` (centres undefined): the k obs / 1 in assay [1] was 5110 M⁻¹ s⁻¹.
`CCC1(CC)C(=O)N(C(=O)NCc2ccccc2)C1Oc1ccc(C(=O)O)c(C(=O)O)c1` (centres undefined) came in with a k obs / 1 in assay [1] of 570 M⁻¹ s⁻¹.
Still for that read-out and setting: the same measure for `CCC1(CC)C(=O)N(C(=O)NCc2ccccc2)C1Oc1cccc([N+](=O)[O-])c1` (centres undefined): 4800 M⁻¹ s⁻¹.
In assay [1], `CCC1(CC)C(=O)N(C(=O)NCc2ccccc2)C1Sc1cccnc1` (centres undefined) showed a k obs / 1 of 250 M⁻¹ s⁻¹. Moreover, the inhibition in assay [2] is -5%.
In turn, `CCC1(CC)C(=O)N(C(=O)NCc2ccccc2)C1Oc1c(C)cc(C(=O)O)cc1C` (centres undefined) showed a k obs / 1 in assay [1] of 750 M⁻¹ s⁻¹.
On to `CCC1(CC)C(=O)N(C(=O)NCc2ccccc2)C1Oc1ccc(SC)cc1` (centres undefined), for which, in assay [1], the k obs / 1 was 3500 M⁻¹ s⁻¹. Besides, in assay [2], the inhibition is 2%.
On the same counts, the results for `CCC1(CC)C(=O)N(C(=O)NCc2ccccc2)C1Oc1ccc(C(=O)O)c2ccccc12` (centres undefined) are 2000 M⁻¹ s⁻¹ and 15%.
On the same counts, the results for `CCC1(CC)C(=O)N(C(=O)NCc2ccccc2)C1Oc1ccc(CCC(=O)O)cc1` (centres undefined) are 2440 M⁻¹ s⁻¹ and 60%.
Turning to `CCC1(CC)C(=O)N(C(=O)NCc2ccccc2)C1Oc1ccccc1[N+](=O)[O-]` (centres undefined), the k obs / 1 in assay [1] was found to be 890 M⁻¹ s⁻¹.
`CCC1(CC)C(=O)N(C(=O)NCc2ccccc2)C1Oc1cccc(C(=O)O)c1` (centres undefined) came in with a k obs / 1 in assay [1] of 1800 M⁻¹ s⁻¹. In addition, the inhibition in assay [2] was found to be 33%.
`CCC1(CC)C(=O)N(C(=O)NCc2ccccc2)C1Oc1ccc(C(O)C(=O)O)cc1` (centres undefined): the k obs / 1 in assay [1] amounted to 2100 M⁻¹ s⁻¹. Also, the inhibition in assay [2] was 36%.
As for `CCC1(CC)C(=O)N(C(=O)NCc2ccccc2)C1Oc1cc(C)c(C(=O)O)c(C)c1` (centres undefined), the k obs / 1 in assay [1] was 24 M⁻¹ s⁻¹.
`CCC1(CC)C(=O)N(C(=O)NCc2ccccc2)C1Oc1ccc([N+](=O)[O-])cc1` (centres undefined): the k obs / 1 in assay [1] was found to be 6800 M⁻¹ s⁻¹.
`CCC1(CC)C(=O)N(C(=O)NCc2ccccc2)C1Oc1ccc(CC(NC(=O)CCC(=O)O)C(=O)O)cc1` (centres undefined): the k obs / 1 in assay [1] came out at 900 M⁻¹ s⁻¹. The inhibition in assay [2] amounted to 7%.
On the same counts, the results for `CCC1(CC)C(=O)N(C(=O)NCc2ccccc2)C1OCC(O)CO` (centres undefined) are 800 M⁻¹ s⁻¹ and 46%.
The compound `CCC1(CC)C(=O)N(C(=O)NCc2ccccc2)C1Oc1ccc(NC(C)=O)cc1` (centres undefined) displayed a k obs / 1 in assay [1] of 3500 M⁻¹ s⁻¹.
Compound `CCC1(CC)C(=O)N(C(=O)NCc2ccccc2)C1Oc1ccc(/C=C/C(=O)O)cc1` (centres undefined) registered a k obs / 1 in assay [1] of 1600 M⁻¹ s⁻¹. Moreover, the inhibition in assay [2] was 61%.
The compound `CCC1(CC)C(=O)N(C(=O)NCc2ccccc2)C1Oc1ccc(C(=O)NS(=O)(=O)c2ccc(Cl)cc2)cc1` (centres undefined) showed a k obs / 1 in assay [1] of 6900 M⁻¹ s⁻¹. The inhibition in assay [2] is 11%.
`CCC1(CC)C(=O)N(C(=O)NCc2ccccc2)C1Oc1cccc(NC(=O)CCC(=O)O)c1` (centres undefined) came in with a k obs / 1 in assay [1] of 2700 M⁻¹ s⁻¹.
The same measure, in the same setting: the same measure for `CCC1(CC)C(=O)N(C(=O)NCc2ccccc2)C1OCc1ccc(C(=O)O)cc1` (centres undefined): 54 M⁻¹ s⁻¹.
Compound `CCC1(CC)C(=O)N(C(=O)NCc2ccccc2)C1n1ccccc1=O` (centres undefined) returned a k obs / 1 in assay [1] of 360 M⁻¹ s⁻¹. Besides, in assay [2], the inhibition turned out to be 29%.
On the same counts, the results for `CCC1(CC)C(=O)N(C(=O)NCc2ccccc2)C1Oc1ccccc1NC(C)=O` (centres undefined) are 270 M⁻¹ s⁻¹ and 24%.
The compound `CCC1(CC)C(=O)N(C(=O)NCc2ccccc2)C1Oc1ccccc1` (centres undefined) registered a k obs / 1 in assay [1] of 1900 M⁻¹ s⁻¹.
As usually defined, the Inhibition is the share of the control response that was lost under treatment. `CCC1(CC)C(=O)N(C(=O)NCc2ccccc2)C1Sc1nnnn1C` (centres undefined) yielded a k obs / 1 in assay [1] of 3760 M⁻¹ s⁻¹. This compound gave an Inhibition in the assay with Cricetinae gen. sp. of 26%.
Regarding `CCC1(CC)C(=O)N(C(=O)NCc2ccccc2)C1Oc1ccc([S+](C)[O-])cc1` (centres undefined), the k obs / 1 in assay [1] was determined as 4200 M⁻¹ s⁻¹.
Turning to `CCC1(CC)C(=O)N(C(=O)NCc2ccccc2)C1Oc1ccc(C(=O)CCC(=O)O)cc1` (centres undefined), in assay [1], the k obs / 1 was 5000 M⁻¹ s⁻¹. For the same compound, the inhibition in assay [2] amounted to 85%.
In assay [1], `CCC1(CC)C(=O)N(C(=O)NCc2ccccc2)C1Oc1ccc(C[N+](C)(C)C)cc1` (centres undefined) returned a k obs / 1 of 2430 M⁻¹ s⁻¹. Moreover, in assay [2], the inhibition was determined as 4%.
For the compound `CCC1(CC)C(=O)N(C(=O)NCc2ccccc2)C1Oc1ccc(CN(C)C)cc1` (centres undefined), in assay [1], the k obs / 1 was 1600 M⁻¹ s⁻¹. The inhibition in assay [2] came to 0%.
For the compound `CCC1(CC)C(=O)N(C(=O)NCc2ccccc2)C1Oc1ccccc1NC(=O)CCC(=O)O` (centres undefined), the k obs / 1 in assay [1] amounted to 70 M⁻¹ s⁻¹.
On to `CCC1(CC)C(=O)N(C(=O)NCc2ccccc2)C1OCC(=O)O` (centres undefined), for which, in assay [1], the k obs / 1 came out at 160 M⁻¹ s⁻¹. Besides, the inhibition in assay [2] was determined as 6%.
